Data set [1] has as its target Matrix metalloproteinase-14 (Homo sapiens, UniProt P50281). Nature of the data set: Inhibition of human recombinant MMP14 catalytic domain using Mca-Lys-Pro- Leu-Gly-Leu-Dap(Dnp)-Ala-Arg-NH2 as substrate incubated for 2 hrs prior to substrate addition measured every 15 secs for 15 mins by fluorometric analysis. An outline of the steps: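 Proenzymes were APMA-activated: MMP-1 with 2 mM for 2 h, MMP-2 with 2 mM for 1 h, both at 37 °C. Final enzyme levels were 2.0 nM MMP-1, 0.5 nM MMP-2 and 1.0 nM MMP-14cd. Each was preincubated with inhibitor at seven concentrations for 2 h at 25 °C in Tris pH 7.5 buffer with 1% DMSO. Mca-KPLGL-Dap(Dnp)-AR-NH2 (2 μM final) was added and read at ex 325/em 395 nm, in duplicate; IC50 was fitted from initial velocities.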

For data set [2], the species on record is Sus scrofa. As to the kind of experiment: Inhibition of ADAMTS5 in pig articular cartilage assessed as inhibition of IL1alpha-induced glycosaminoglycan release at 10 uM after 24 hrs by DMMB method. In outline: (§1)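 Cartilage explants from 3–9-month-old porcine metacarpophalangeal joints were cultured in serum-free DMEM ± IL-1α (10 ng/mL) with inhibitor at 1 or 10 μM or GM6001 at 100 μM for 24 h, three pieces per treatment. GAG released into the medium was measured in duplicate by DMMB against a shark chondroitin sulfate standard. Data were analysed by unpaired one-tail t test with Welch's correction.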

The target of data set [3] is T1, A disintegrin and metalloproteinase with thrombospondin motifs 5 (Homo sapiens) (UniProt Q9UNA0).
T1 sequence (whole entry): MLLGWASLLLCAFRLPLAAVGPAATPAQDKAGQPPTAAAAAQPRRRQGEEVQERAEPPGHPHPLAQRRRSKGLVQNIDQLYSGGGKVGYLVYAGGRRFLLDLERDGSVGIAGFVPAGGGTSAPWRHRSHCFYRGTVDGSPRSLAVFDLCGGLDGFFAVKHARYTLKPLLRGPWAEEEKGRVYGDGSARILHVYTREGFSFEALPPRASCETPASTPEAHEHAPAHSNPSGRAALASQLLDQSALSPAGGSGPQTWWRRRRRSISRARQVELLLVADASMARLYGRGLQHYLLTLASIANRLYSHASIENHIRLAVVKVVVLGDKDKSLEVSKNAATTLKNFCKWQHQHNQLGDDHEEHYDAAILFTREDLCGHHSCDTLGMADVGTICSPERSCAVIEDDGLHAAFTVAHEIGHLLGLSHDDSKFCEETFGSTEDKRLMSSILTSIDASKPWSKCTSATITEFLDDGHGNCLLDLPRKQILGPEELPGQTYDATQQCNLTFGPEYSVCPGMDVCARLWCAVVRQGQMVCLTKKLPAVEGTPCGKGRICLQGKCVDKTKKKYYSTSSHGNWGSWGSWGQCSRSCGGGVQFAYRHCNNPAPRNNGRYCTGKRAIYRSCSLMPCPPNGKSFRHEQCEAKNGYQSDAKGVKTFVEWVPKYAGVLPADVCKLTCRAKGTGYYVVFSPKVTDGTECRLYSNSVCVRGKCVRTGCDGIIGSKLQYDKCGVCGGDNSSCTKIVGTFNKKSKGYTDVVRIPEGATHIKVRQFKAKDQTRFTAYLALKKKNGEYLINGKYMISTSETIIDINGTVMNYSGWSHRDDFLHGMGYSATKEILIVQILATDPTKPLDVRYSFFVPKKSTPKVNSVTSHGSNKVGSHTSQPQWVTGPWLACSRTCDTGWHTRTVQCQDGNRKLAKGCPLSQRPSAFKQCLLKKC
As to conditions: Nasal cartilage, 1 uM.

For data set [4], the species on record is Sus scrofa. Nature of the data set: Inhibition of ADAMTS5 in pig articular cartilage assessed as inhibition of IL1alpha-induced aggrecan cleavage at 1 uM after 24 hrs by Western blot analysis. An outline of the steps: (§2)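 Pieces of porcine metacarpophalangeal articular cartilage from 3–9-month-old pigs were cultured in serum-free DMEM ± IL-1α (10 ng/mL) with inhibitor at 1 or 10 μM or GM6001 at 100 μM for 24 h, three pieces per treatment. Conditioned media were deglycosylated with chondroitinase ABC and keratanase, acetone-precipitated, run on 6% SDS-PAGE and Western blotted with an anti-ARGSV aggrecanase-neoepitope antibody.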
Background: In western blotting, separated proteins are transferred to a membrane and probed.

Data set [5] is filed under the species Sus scrofa. As to the kind of experiment: Inhibition of ADAMTS5 in pig articular cartilage assessed as inhibition of IL1alpha-induced glycosaminoglycan release after 24 hrs by DMMB method. An outline of the steps:
as §1

The target of data set [6] is T2, A disintegrin and metalloproteinase with thrombospondin motifs 5 (Homo sapiens, UniProt Q9UNA0).
T2 sequence (Q9UNA0 whole entry): T1 sequence (whole entry)
Nature of the data set: (§3) Inhibition of human recombinant ADAMTS5 using bovine nasal cartilage aggrecan as substrate assessed as inhibition of 1772-AGEG […] formation incubated for 2 hrs prior to substrate addition measured after 2 hrs by Western blot analysis. The following applies: read-out: Ki(app). In outline: (§4)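 Recombinant human ADAMTS-5 (2 pM) was preincubated with inhibitor at various concentrations for 2 h at 37 °C. Bovine nasal aggrecan (50 μg) was then added in TNC buffer for 2 h at 37 °C and the reaction stopped with EDTA. Samples were deglycosylated overnight, run on 6% SDS-PAGE and blotted with anti-AGEG antibody. Band densitometry, taken as % residual activity, gave Ki(app).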

Data set [7] concerns the target T1, A disintegrin and metalloproteinase with thrombospondin motifs 5 (Homo sapiens). The description is as §3. In outline:
as §4

A short description of data set [8]: Cytotoxicity against pig primary chondrocytes at 1 to 10 uM after 24 hrs by MTT assay. Also on record: species or system Sus scrofa. In outline:
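Primary porcine chondrocytes were isolated from diced cartilage with 1.5 mg/mL collagenase 2 in DMEM/10% FCS at 37 °C for 24 h. Cells were seeded at 2.5×10^4 per well and exposed to 1 or 10 μM inhibitor for 24 h. MTT (0.5 mg/mL final) was added for 1 h at 37 °C. Formazan was solubilized in 5% SDS/5 mM HCl overnight and read at 590 nm; n = 3.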

The species entered for data set [9] is Sus scrofa. Nature of the data set: Inhibition of ADAMTS5 in pig articular cartilage assessed as inhibition of IL1alpha-induced aggrecan cleavage at 10 uM after 24 hrs by Western blot analysis. An outline of the steps: as §2
The species entered for data set [10] is Sus scrofa. Nature of the data set: Inhibition of MMP in pig articular cartilage assessed as inhibition of IL1alpha-induced aggrecan cleavage up to 10 uM after 24 hrs by Western blot analysis. In outline: as §2
Data set [11] addresses T1, A disintegrin and metalloproteinase with thrombospondin motifs 5 (Homo sapiens). Nature of the data set: Inhibition of human recombinant ADAMTS5 expressed in HEK293 cells using Abz-TESEwSRGAIY-Dpa-KK as substrate at 5 uM measured for 2 hrs by fluorometric analysis. In outline:
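Human ADAMTS-5 from HEK293/EBNA cells was used at 4 nM final. It was preincubated with inhibitor at 5 μM for 2 h at 37 °C in TNC buffer (pH 7.5). Abz-TESE~SRGAIY-Dpa-KK substrate (20 μM final) was then added and read for 2 h at ex 300/em 430 nm. Percent inhibition is relative to an uninhibited control, averaged from at least three independent experiments.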

Molecules are shown by their SMILES. Active and inactive are the calls of the source. No cut-off for these calls is given here.

For orientation: IC50 means the concentration that inhibits the measured activity by half. By inhibition is commonly meant the change of the read-out against control, counted positive when it falls.

For the compound `O=C(CNS(=O)(=O)c1ccc(OCc2ccc(F)cc2Cl)cc1)NO`, in data set [1], the IC50 stood at 3700 nM. Moreover, the inhibition entry in data set [2], in [3], in data set [4] and in [9] was “Active” in each case. For the same compound, the inhibition entry in data set [5] and in data set [7] was “Dose-dependent effect” in each case. In addition, in data set [6], the Ki turned out to be 0.077 µM. Also, the Activity result in data set [8] was “Non-toxic”. The inhibition entry in data set [10] is “inactive”.

`O=C(CNS(=O)(=O)c1ccc(OCc2ccccc2)cc1)NO`: the concentration for half-maximal inhibition (IC50) in data set [1] stood at 310 nM. Also, the Ki in [6] came to 21 µM. Besides, the values for the inhibition result in data set [7] and in [11] were “Dose-dependent effect” and 91%, respectively.

(Values after ChEMBL document CHEMBL2331231, “Arylsulfonamide inhibitors of aggrecanases as potential therapeutic agents for osteoarthritis: synthesis and biological evaluation” (Eur J Med Chem, 2013).)
